The values below come from paper PMC2195906 (The Journal of Experimental Medicine, 2001).

For experiment [1], the target named is T1, ANT (Rattus norvegicus, UniProt Q05962).
T1 sequence (Q05962 1-298): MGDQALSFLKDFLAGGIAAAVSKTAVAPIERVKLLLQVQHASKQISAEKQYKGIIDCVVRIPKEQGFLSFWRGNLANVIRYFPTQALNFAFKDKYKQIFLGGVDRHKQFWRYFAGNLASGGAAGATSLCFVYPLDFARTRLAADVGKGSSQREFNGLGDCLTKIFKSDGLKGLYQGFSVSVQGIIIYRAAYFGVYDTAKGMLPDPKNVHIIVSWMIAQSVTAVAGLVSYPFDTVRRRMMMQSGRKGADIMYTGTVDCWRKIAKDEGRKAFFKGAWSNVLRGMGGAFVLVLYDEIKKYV
Nature of the experiment: Plasmon resonance. The class given is binding.

Another experiment relates to recombinant VDAC. Nature of the experiment: Plasmon resonance: binding to recombinant VDAC. The conditions noted are these: control experiments, VDAC concentrations up to 10 μM.
In experiment [2] the test system is ANT proteoliposomes. Nature of the experiment: Binding of FITC-labeled Vpr52-96 to ANT proteoliposomes. Set-up: species or system rat. The conditions noted are these: FITC-labeled Vpr52-96, 30 min; Fig. 2 A; n = 3. The gist of the method:
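ANT was purified from rat heart mitochondria (Triton X-100 extraction, hydroxyapatite, then cation-exchange with a 0–1 M NaCl gradient) and reconstituted at 0.1 mg/ml into phosphatidylcholine/cardiolipin liposomes, then dialysed overnight at 4°C. Proteoliposomes were exposed 30 min to FITC-peptide in 125 mM sucrose/10 mM Hepes pH 7.4, ultracentrifuged (290,000 g, 45 min, 10°C) and read by flow cytometry. Inhibitors were preincubated and washed out; mean ± SD, n = 3.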

The subject of experiment [3] is ANT proteoliposomes. Briefly: Pore-opening assay: 4-MUP release from ANT proteoliposomes. It is filed as biochemical, rat. The conditions noted are these: peptides 1 μM, 60 min, Atr 200 μM = 100%, Fig. 2 C. The gist of the method:
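ANT purified from rat heart mitochondria, reconstituted into PC/cardiolipin liposomes, sonicated on ice with 1 mM 4-MUP/10 mM KCl, gel-filtered. Diluted in 10 mM Hepes, 125 mM saccharose pH 7.4, peptide 1 h RT; inhibitors added 30 min earlier. Alkaline phosphatase (0.5 mM MgCl2) 15 min 37°C, stopped at pH 10. 4-MU fluorescence 360/450 nm. Release = % of atractyloside response after untreated background subtraction; n = 3, SD.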

A short description of experiment [4]: Pore-opening assay: plain liposomes. The class given is biochemical. The note with it: 4-MUP loaded, data not shown. The gist of the method: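 Liposomes sonicated on ice with 1 mM 4-MUP and 10 mM KCl, then freed of unencapsulated probe on Sephadex G-25. Diluted in 10 mM Hepes, 125 mM saccharose pH 7.4 and exposed to inducers for 1 h at RT; inhibitors were added 30 min earlier. Alkaline phosphatase with 0.5 mM MgCl2 was added for 15 min at 37°C and stopped with EDTA buffer at pH 10. 4-MU fluorescence (360/450 nm) was expressed as % of the atractyloside response after subtracting untreated liposomes.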

Experiment [5] deals with T1, ANT. Nature of the experiment: Planar lipid bilayers, single channel level, Vpr52-96 plus ANT. It is filed as biochemical. The note with it: Vpr52-96 plus ANT 0.4:1 nM, +115 mV; tip-dip technique. In short, it runs like this:
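Rat heart mitochondrial ANT, purified via subtilisin treatment, Triton X-100 solubilization, hydroxyapatite and SP column (0–1 M NaCl). Proteins held 30 min RT with 1 mM CaCl2, 40 μM atractyloside or control electrolyte, mixed with dried lipid (60 μg protein/mg lipid), detergent removed by beads. Tip-dip bilayers, symmetric 100 mM KCl, 2 mM MgCl2, 10 mM Hepes pH 7.4.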

Experiment [6] can be described thus: Planar lipid bilayers, single channel level, Vpr52-96 without ANT. It is filed as biochemical. The note with it: <1 nM Vpr52-96. The gist of the method: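 Solvent-free planar bilayers formed by monolayer apposition on a 125-μm Teflon aperture, or by tip-dip on patch pipettes. Recording was in symmetric 100 mM KCl, 2 mM MgCl2, 10 mM Hepes pH 7.4, with Ag/AgCl electrodes under applied voltage. Bare membranes were first checked for electrical silence; peptide was added to the aqueous subphase after bilayer formation. Single-channel current traces show the most frequent events.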

The test system of experiment [7] is purified mitochondria (respiratory control). Briefly: Respiratory control. It is filed as biochemical, mouse. The note with it: 1 μM Vpr-derived peptides, 10 min. In short, it runs like this:
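Clark-electrode oxygraphy at 37°C in 0.3 M mannitol, 10 mM KCl, 5 mM MgCl2, 1 mg/ml BSA, 10 mM KH2PO4, pH 7.4. Purified mitochondria were pretreated 10 min with 1 μM peptide; succinate oxidation was followed with sequential ADP, oligomycin and CCCP additions. Mean of three determinations.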

Experiment [8] deals with purified mitochondria (respiratory chain). Nature of the experiment: Polarography: succinate oxidation of purified mitochondria. The class given is biochemical, mouse. The conditions noted are these: 1 μM Vpr52-96, 10 min pretreatment; Fig. 4 A. In short, it runs like this: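 Mouse liver mitochondria, pretreated 10 min with test peptide or untreated, held at 37°C in a Clark-electrode cell. Medium: 0.3 M mannitol, 10 mM KCl, 5 mM MgCl2, 1 mg/ml BSA, 10 mM KH2PO4, pH 7.4. Oxygen consumption traced on succinate with sequential ADP, oligomycin and CCCP additions.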

Experiment [9] concerns purified mitochondria, inner membrane. Briefly: Respirometry: NADH-dependent oxygen consumption. It is filed as biochemical, mouse. In short, it runs like this: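 Oxygen uptake was recorded by Clark electrode at 37°C (mannitol/KCl/MgCl2/BSA/KH2PO4 medium, pH 7.4) after 2 mM NADH and 1 μM peptide, with rotenone added to test sensitivity; rates are in nmol O2/min/mg protein. For inhibitor tests, mitochondria were pretreated 10 min with 0.8 μM Bcl-2 or 10 μM BA before succinate plus CCCP or NADH. In the kinetics, 15 μM cytochrome c oxidation was followed in parallel, with 100% set by 2.5 mM laurylmaltoside.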

The subject of experiment [10] is purified mitochondria, outer membrane. Nature of the experiment: Cytochrome c oxidation. The class given is biochemical, mouse. The note with it: 15 μM cytochrome c; 100% by 2.5 mM laurylmaltoside; Fig. 5 B. In short, it runs like this:
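Mouse liver mitochondria exposed to test peptide, followed over time. Outer-membrane permeability read as spectrophotometric/spectrofluorometric oxidation of added reduced cytochrome c (15 μM) by cytochrome c oxidase. Maximal (100%) oxidation set by 2.5 mM laurylmaltoside; signal expressed as a percentage of this. Inner-membrane NADH oxidation (2 mM, oxygen consumption) tracked in parallel.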

Experiment [11] concerns purified mitochondria (cytochrome c release). Nature of the experiment: Cytochrome c release immunodetected in supernatant of mitochondria. It is filed as biochemical, mouse. The conditions noted are these: 1 μM Vpr52-96; immunoblot; Fig. 5 C. The gist of the method: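 Mouse liver mitochondria treated with test peptide over a time course. Supernatants cleared by two spins (6,800 g 15 min; 20,000 g 1 h; both 4°C), stored at −80°C, and cytochrome c immunodetected with a mouse monoclonal antibody. In parallel, ΔΨm loss scored by flow cytometry with JC-1 as percent low-ΔΨm mitochondria.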

In a further experiment the test system is isolated mitochondria. Briefly: Ultrastructure: swelling of isolated mitochondria. The class given is biochemical, mouse. The note with it: for swollen mitochondria: control <5%.
Another experiment concerns PTPC. The note with it: cited from earlier work.
The next experiment deals with recombinant Bcl-2. Nature of the experiment: Plasmon resonance: interaction with recombinant Bcl-2. The note with it: surface plasmon resonance, control experiments. It is filed as binding, human.

“Also recorded” adds a separate entry of the source.

Consider `CC[C@H](C)[C@H](NC(=O)CNC(=O)[C@@H](NC(=O)[C@H](CCCNC(=N)N)NC(=O)[C@H](CO)NC(=O)[C@H](Cc1c[nH]cn1)NC(=O)[C@H](CCCNC(=N)N)NC(=O)[C@H](CS)NC(=O)CNC(=O)[C@@H](NC(=O)[C@H](CCCNC(=N)N)NC(=O)[C@H](Cc1ccccc1)NC(=O)[C@H](Cc1c[nH]cn1)NC(=O)[C@@H](NC(=O)[C@H](Cc1ccccc1)NC(=O)[C@H](CC(C)C)NC(=O)[C@H](CC(C)C)NC(=O)[C@H](CCC(N)=O)NC(=O)[C@H](CCC(N)=O)NC(=O)[C@H](CC(C)C)NC(=O)[C@@H](NC(=O)[C@H](CCCNC(=N)N)NC(=O)[C@@H](NC(=O)[C@H](CC(C)C)NC(=O)[C@H](C)NC(=O)[C@H](CCC(=O)O)NC(=O)[C@@H](NC(=O)CNC(=O)[C@@H](NC(=O)[C@H](Cc1c[nH]c2ccccc12)NC(=O)[C@@H](NC(=O)[C@@H](N)CC(=O)O)[C@@H](C)O)[C@@H](C)O)C(C)C)[C@@H](C)CC)[C@@H](C)CC)[C@@H](C)CC)[C@@H](C)CC)[C@@H](C)CC)C(=O)N[C@H](C(=O)N[C@@H](CCC(N)=O)C(=O)N[C@@H](CCC(N)=O)C(=O)N[C@@H](CCCNC(=N)N)C(=O)N[C@@H](CCCNC(=N)N)C(=O)N[C@H](C(=O)N[C@@H](CCCNC(=N)N)C(=O)N[C@@H](CC(N)=O)C(=O)NCC(=O)N[C@@H](C)C(=O)N[C@@H](CO)C(=O)N[C@@H](CCCCN)C(=O)N[C@@H](CO)C(=O)O)[C@@H](C)O)[C@@H](C)CC` [Vpr52-96], for which the “sensorgram: increase of binding as a function of time” value at ANT [1] (plasmon resonance, association and dissociation phase, Fig. 1 A) was “exhibits an increase of binding as a function of time and a positive signal at the start of the dissociation phase (off)”. Also, the “binding affinity for ANT (in words)” value on ANT [1] (surface plasmon resonance, purified detergent-solubilized ANT) is “affinity in the nanomolar range”. For the same molecule, the “specific binding to VDAC” value in the experiment with recombinant VDAC is “no specific binding”. For the same molecule, the “binding to ANT liposomes compared with protein-free liposomes” value with ANT proteoliposomes [2] is on record as “greatly facilitated in liposomes in which ANT has been reconstituted compared with protein-free liposomes”. The “permeabilization of ANT proteoliposomes” value in the experiment with ANT proteoliposomes [3] is given as “caused permeabilization of ANT proteoliposomes”. In addition, the “effect on plain liposomes” value in [4] is given as “had no effect on plain liposomes”. Besides, the “channel conductance, Vpr52-96 plus ANT” value on ANT [5] is on record as 190 ± 2 pS. Also, the “channel formation at low doses without ANT” value in experiment [6] is listed as “incapable of forming channels”. Also, the “effect on RC (in words)” value in experiment [7] is recorded as “gross deficiency in respiratory control”. Also, the “effect on respiration (succinate oxidation)” value in [8] was “increased succinate oxidation preceding ADP addition and abolished both the inhibitory effect of oligomycin (a specific ATPase inhibitor) and the stimulatory effect of uncoupling by the protonophore CCCP; also recorded: not associated with a significant decrease of the oxidation rate; also recorded: adding cytochrome c to Vpr52-96–treated mitochondria oxidizing succinate did not stimulate the rate of oxygen uptake”. Besides, the “NADH-dependent oxygen consumption (IM permeabilization to NADH)” value in experiment [9] (1 μM Vpr52-96, 2 mM NADH, Fig. 5 A) is “prompted a significant, NADH-stimulated oxygen consumption”. Further, the “time of maximal NADH oxidation after addition” value in experiment [9] (Vpr52-96, 2 mM NADH, Fig. 5 B) is 10 min. Further, in experiment [10], the “access of cytochrome c to cytochrome c oxidase” value is “only induced a marginal access of cytochrome c to cytochrome c oxidase”. Further, the “order of ΔΨm loss, inner MMP and cytochrome c release” value in experiment [11] was “the ΔΨm loss occurred before cytochrome c release can be detected by immunoblot; also recorded: causes inner MMP well before OM becomes permeable to cytochrome c”. For the same molecule, the swollen mitochondria worked out at 82 ± 4% in the experiment with isolated mitochondria (5 min after 3 μM Vpr52-96, X ± SEM, n = 3) and 99 ± 1% in the experiment on isolated mitochondria (15 min after 3 μM Vpr52-96). Moreover, in the experiment on isolated mitochondria (Vpr52-96-treated mitochondria, Fig. 6 C), the “ultrastructural effect (in words)” value is “exhibited matrix swelling before OM rupture became apparent”.

On to “Vpr1-96: entire (full-length) Vpr protein”, for which the “effect on RC (in words)” value in experiment [7] was “also reduced the RC values”. The “action on PTPC and mitochondrial hallmarks of apoptosis” value in the experiment on PTPC was “act on the PTPC to induce all mitochondrial hallmarks of apoptosis, including ΔΨm loss and the release of cytochrome c and apoptosis-inducing factor (AIF)”.

With “Vpr53-96: printed once; probably Vpr52-96”, the “interaction with recombinant Bcl-2” value with recombinant Bcl-2 is “found not to interact with recombinant Bcl-2”.
